Activity calls are given as the source filed them. No cut-off for these calls is given here.
Experiments:
[1] = Cmax in Sprague-Dawley rat plasma at 10 mg/kg, po administered as single dose by LC-MS/MS analysis; type: ADME, organism-based; design: dose 10 mg/kg, route oral
Summary of the method: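 Single-dose PK in drug-naive adult male Sprague−Dawley rats, n = 3 per group: 3.1 μmol/kg IV in 5% DMSO/10% Solutol in saline (5 mL/kg), or 15.7 μmol/kg PO in 5% Solutol/10% Captisol in 25 mM PBS, pH adjusted to 2 with HCl. Plasma parameters reported as mean ± SD.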

[2] = Drug level in cynomolgus monkey CSF at 0.3 to 3 mg/kg, po measured up to 24 hrs post dose by LC-MS/MS analysis; type: ADME, organism-based, Macaca fascicularis, Cerebrospinal fluid; settings: in vivo, BLD = below limit of detection
Summary of the method: (§1)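 Cynomolgus monkeys (n = 3/group) fitted with subcutaneous CSF ports were dosed orally at 0.4−15.7 μmol/kg in 5% Solutol plus 20% Captisol in 25 mM PBS, pH 2. CSF (about 0.30 mL) and blood were sampled predose and at 0.5, 1, 2, 3, 4, 8, 12 and 24 h. Quantitation limit 1.0 ng/mL; mean ± SD.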

[3] = Drug level in cynomolgus monkey CSF at 10 mg/kg, po measured at 1 hr post dose by LC-MS/MS analysis; type: ADME, organism-based, Macaca fascicularis, Cerebrospinal fluid; settings: read-out: Drug uptake; summary of the method: as §1
[4] = Efflux ratio of apparent permeability in human Caco2 cells; type: ADME, cell-based; settings: Caco-2
[5] = Apparent permeability from basolateral to apical side in human Caco2 cells; type: ADME, cell-based; settings: Caco-2
Summary of the method: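 Caco-2 monolayer permeability measured in both the A-to-B and B-to-A directions and reported as P_app (×10⁻⁶ cm/s).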

[6] = Drug level in cynomolgus monkey plasma at 3 mg/kg, po measured at 24 hrs post dose by LC-MS/MS analysis; type: ADME, organism-based, Macaca fascicularis
[7] = Drug level in cynomolgus monkey plasma at 3 mg/kg, po measured at 2 hrs post dose by LC-MS/MS analysis; type: ADME, organism-based, Macaca fascicularis
[8] = Drug level in cynomolgus monkey plasma at 10 mg/kg, po measured at 4 hrs post dose by LC-MS/MS analysis; type: ADME, organism-based, Macaca fascicularis
[9] = Toxicity in cynomolgus monkey assessed as gross behavioral abnormality at 0.3 to 10 mg/kg, po measured up to 24 hrs post dose; type: organism-based, Macaca fascicularis; settings: in vivo
Summary of the method: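 Cynomolgus monkeys (n = 3/group) received an oral dose of 0.4, 1.5, 4.7 or 15.7 μmol/kg in 5% Solutol/20% Captisol in 25 mM PBS, pH 2. CSF was drawn via subcutaneous ports and blood sampled predose and at 0.5–24 h.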

[10] = Total clearance in Sprague-Dawley rat at 10 mg/kg, po or 2 mg/kg, iv administered as single dose measured up to 24 hrs post dose by LC-MS/MS analysis; type: ADME, organism-based; settings: in vivo
Summary of the method: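 Groups of three drug-naive adult male Sprague–Dawley rats, single dose: IV 3.1 μmol/kg in 5% DMSO/10% Solutol in saline (5 mL/kg), or PO 15.7 μmol/kg in 5% Solutol/10% Captisol in 25 mM PBS adjusted to pH 2 with HCl. Plasma concentration–time data give the parameters; mean ± SD.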

[11] = Drug level in cynomolgus monkey plasma at 3 mg/kg, po measured at 4 hrs post dose by LC-MS/MS analysis; type: ADME, organism-based, Macaca fascicularis
[12] = Drug level in Sprague-Dawley rat CSF at 3 mg/kg, po qd for 5 days measured 2 hrs post last dose by LC-MS/MS analysis; type: ADME, organism-based, Cerebrospinal fluid; settings: read-out: Drug uptake
Summary of the method: (§2)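 Drug-naive Sprague−Dawley rats (n = 5/group) were dosed orally once daily for 5 days in 5% Solutol plus 20% Captisol in 25 mM PBS, pH 2, and sacrificed 2 h after the last dose. Drug was measured in CSF, brain and plasma; mean ± SEM.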

[13] = Drug level in Sprague-Dawley rat plasma at 100 mg/kg, po measured 2 hrs post dose by LC-MS/MS analysis; type: ADME, organism-based
Summary of the method: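 Drug-naive Sprague−Dawley rats (n = 4−5/group) were dosed orally once in 5% Solutol plus 20% Captisol in 25 mM PBS, pH 2, and euthanized 2 h later by CO₂. CSF was drawn from the cisterna magna. Drug was measured in CSF, brain and plasma; data as mean ± SEM.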

[14] = Drug level in Sprague-Dawley rat brain at 1 mg/kg, po qd for 5 days measured 2 hrs post last dose by LC-MS/MS analysis; type: ADME, organism-based; settings: read-out: Drug uptake; summary of the method: as §2
[15] = test system: Rattus norvegicus; experiment: In vivo inhibition of glycine transporter-1 in Sprague-Dawley rat assessed as increase in CSF glycine level at 1 to 10 mg/kg, po qd for 5 days; type: functional, organism-based
Summary of the method: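 Drug-naive Sprague-Dawley rats, n = 5 per group, dosed orally once daily for 5 days with vehicle or 1.6, 4.8 or 16.1 μmol/kg. Vehicle was 5% Solutol / 20% Captisol in 25 mM PBS, pH 2. Killed 2 h or 48 h after the last dose. CSF glycine was expressed as % of vehicle control (vehicle 2 h post last dose), mean ± SEM. Two-way ANOVA with Tukey test.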

[16] = Drug level in Sprague-Dawley rat plasma at 1 mg/kg, po qd for 5 days measured 2 hrs post last dose by LC-MS/MS analysis; type: ADME, organism-based; summary of the method: as §2

| Cmax [1] [ng/mL] | Drug uptake [2] | concentration at 1 h [3] [ng/mL] | efflux ratio [4] | Papp B→A [5] [×10⁻⁶ cm/s] | concentration at 24 h [6] [ng/mL] | concentration at 2 h [7] [ng/mL] | concentration at 4 h [8] [ng/mL] | clearance [10] [mL/min/kg] | concentration at 4 h [11] [ng/mL] | concentration at 2 h [12] [nM] | concentration at 2 h [13] [nM] | concentration at 2 h [14] [nM] | concentration at 2 h [16] [nM] | Structure (SMILES) | Activity [9] | inhibition [15] |
| --- | --- | --- | --- | --- | --- | --- | --- | --- | --- | --- | --- | --- | --- | --- | --- | --- |
| 352 | Bld | 5.9 | 2 | 47.4 | < 1 | 3.6 | 224 | 23.3 | 3.7 |  |  |  |  | CC(NC(=O)c1ccc(C(F)(F)F)cc1Cl)C1(N2CCN(S(=O)(=O)c3cn(C)nn3)CC2)CCC(F)(F)CC1.Cl (single isomer, unassigned; (+)) | Non-Toxic |  |
|  |  |  |  |  |  |  |  |  |  | 1.1 | 334 | 21 | 38.2 | Cl.Cn1cc(S(=O)(=O)N2CCN(C3(CNC(=O)c4ccc(C(F)(F)F)cc4Cl)CCC(F)(F)CC3)CC2)nn1 |  | Active |
